The text below walks through data of ChEMBL document CHEMBL1132347, “Cytotoxicity of 2,2':6',2' '-terpyridineplatinum(II) complexes against human ovarian carcinoma” (J Med Chem, 1999).

Several values for one entry are separate records, joined by “and”; a condition that tells them apart may be missing. Equal entries are not always repeated.

Holding throughout (format): functional, cell-based
For assay [1], the system named is A2780. The assay can be described thus: In vitro inhibition of human ovarian cell line, resistant to cisplatin (A2780cisR). The gist of the method:
(§1)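 Single viable cells seeded at 4000-5000/well in DMEM with 10% fetal calf serum and left to attach overnight. Compounds dissolved in water and added at once, 10 concentrations per drug, 4 wells per concentration, 96 h exposure. Cell number in treated versus control wells read by sulforhodamine B staining; IC50 is the concentration cutting absorbance by 50% relative to controls.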

Assay [2] concerns A2780. The assay can be described thus: In vitro inhibition of human ovarian cell line A2780. The gist of the method:
as §1

The test system of assay [3] is CH1. The assay can be described thus: In vitro inhibition of human ovarian cell line (CH1). The gist of the method: as §1
Assay [4] relates to CH1. Briefly: In vitro inhibition of human ovarian cell line, resistant to cisplatin (CH1cisR). The gist of the method:
as §1

The test system of assay [5] is SK-OV-3. Briefly: In vitro inhibition of human ovarian cell line SKOV-3. In outline: as §1
In assay [6] the test system is CH1. The assay can be described thus: In vitro inhibition of human ovarian cell line, resistant to doxorubicin (CH1doxR). The gist of the method: as §1
The subject of assay [7] is A2780. The assay can be described thus: Resistance factor, (IC50 of A2780 cisR cisR / IC50 of A2780). The following applies: Homo sapiens.
The test system of assay [8] is CH1. The assay can be described thus: Resistance factor, (IC50 of CH1 cisR / IC50 of CH1). Conditions: Homo sapiens; CH1cisR.
Assay [9] concerns CH1. The assay can be described thus: Resistance factor, (IC50 of CH1 doxR / IC50 of CH1). The following applies: Homo sapiens.

Regarding “4'-chloro-2,2':6,2''-Terpyridineplatinum (II) complex [listing 1 of 4 here]”, the IC50 turned out to be 1.4 µM in assay [1]; 2.4 µM in assay [2]; 1.4 µM in [3]; 1.8 µM in assay [4]; 5.1 µM in assay [5]; 0.46 µM in assay [6].

As to “4'-chloro-2,2':6,2''-Terpyridineplatinum (II) complex [listing 2 of 4 here]”, the IC50 in assay [1] is 11 µM; in assay [2], more than 25 µM; in [3], 2.05 µM; in assay [4], 2.15 µM; in assay [5] it was 3.5 µM; in [6] it was 0.71 µM.

In the case of “4'-chloro-2,2':6,2''-Terpyridineplatinum (II) complex [listing 3 of 4 here]”, the half-maximal inhibitory concentration (IC50) in assay [1] is 6.6 µM; in [2] it was 4.75 µM; in assay [3] it was 2.15 µM; in assay [5], 1.8 µM.

Consider “4'-chloro-2,2':6,2''-Terpyridineplatinum (II) complex [listing 4 of 4 here]”, for which the Resistance factor in [7] was 1.4 and 0.6; in [8], 1 (2×) and 1.3; in assay [9] it was 0.3.

Consider “(2,2':6',2''-terpyridine)platinum (II) complex [listing 1 of 10 here]”, for which the half-inhibitory concentration (IC50) in assay [1] is 29.5 µM; in assay [2], 39 µM; in [3], 5 µM; in [4], 5.8 µM; in assay [6] it was 1.05 µM.

For the substance “(2,2':6',2''-terpyridine)platinum (II) complex [listing 2 of 10 here]”, the concentration for half-maximal inhibition (IC50) was 21.5 µM in assay [2]; 15.5 µM in [3]; 14 µM in assay [4]; more than 100 µM in assay [5]; 5.4 µM in assay [6].

For the substance “(2,2':6',2''-terpyridine)platinum (II) complex [listing 3 of 10 here]”, the IC50 in assay [1] is more than 100 µM; in assay [3], 17.5 µM; in assay [4], 18 µM; in assay [5], 24 µM; in [6] it was 5.7 µM.

Consider “(2,2':6',2''-terpyridine)platinum (II) complex [listing 4 of 10 here]”, for which the results for the 50% inhibitory concentration (IC50) in assay [3], in assay [4] and in assay [6] were more than 100 µM, more than 100 µM and 17.5 µM, respectively.

On to “(2,2':6',2''-terpyridine)platinum (II) complex [listing 5 of 10 here]”, for which the concentration for half-maximal inhibition (IC50) in assay [1] was determined as 92 µM; in [2] it was 40 µM; in assay [3], 14 µM; in assay [4], 12.5 µM; in assay [5], 17 µM; in [6] it was 5 µM.

Consider “(2,2':6',2''-terpyridine)platinum (II) complex [listing 6 of 10 here]”, for which the 50% inhibitory concentration (IC50) came to 21.5 µM in assay [1]; 16 µM in assay [2]; 6.1 µM in assay [3]; 7.5 µM in assay [4]; 13 µM in assay [5]; 3.95 µM in assay [6].

Take “(2,2':6',2''-terpyridine)platinum (II) complex [listing 7 of 10 here]”: the IC50 came to 6.7 µM in assay [1]; 5.8 µM in assay [2]; 2.1 µM in assay [3]; 2.1 µM in [4]; 9.2 µM in assay [5]; 0.85 µM in [6].

As to “(2,2':6',2''-terpyridine)platinum (II) complex [listing 8 of 10 here]”, the IC50 was found to be 25 µM in assay [1]; 27 µM in assay [2]; 7.2 µM in [3]; 8.9 µM in assay [4]; 13.5 µM in assay [5]; 1.5 µM in assay [6].

For the substance “(2,2':6',2''-terpyridine)platinum (II) complex [listing 9 of 10 here]”, the half-inhibitory concentration (IC50) in assay [1] came out at 23.5 µM; in [2] it was 11.5 µM; in assay [3], 5.2 µM; in assay [4], 4.5 µM; in [5], 15 µM; in assay [6] it was 3.75 µM.

Take “(2,2':6',2''-terpyridine)platinum (II) complex [listing 10 of 10 here]”: the Resistance factor in [7] is 1.3 [middle of 6 runs]; in [8], 0.9 (3×) and 1 (2×) and 1.2 (3×).

For CARBOPLATIN [listing 1 of 2 here], the concentration for half-maximal inhibition (IC50) in assay [1] is more than 100 µM; in assay [2] it was 35 µM; in [3], 6.2 µM; in assay [4], 14 µM; in assay [5], more than 100 µM; in assay [6], 6 µM.

For the substance CARBOPLATIN [listing 2 of 2 here], the Resistance factor in assay [8] stood at 2.3; in assay [9] it was 1.

On to CISPLATIN [listing 1 of 2 here], for which the IC50 in assay [1] stood at 8.8 µM; in assay [2] it was 0.53 µM; in [3] it was 0.4 µM; in assay [4], 1.2 µM; in assay [5], 2.25 µM; in [6], 0.5 µM.

Take CISPLATIN [listing 2 of 2 here]: the figures for the Resistance factor in assay [7], in assay [8] and in assay [9] were 16.6, 3 and 1.2, respectively.

A word on the IC50: it is the concentration needed to halve the response being measured.
